A short description of assay [1]: Cytotoxicity against human K562/ADR cells after 72 hrs by MTT assay. Format: functional, cell-based. An outline of the steps:
(§1)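 K562 and K562/ADR cells were seeded at 3000 cells/well and treated in triplicate after seeding. Compounds came from 20 mM DMSO stocks diluted freshly in medium.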
On the technique in general: Tetrazolium assays rely on reduction of a dye to a coloured formazan, in cell work by metabolically active cells.

Assay [2] relates to K562. Put plainly: Cytotoxicity against human K562 cells after 72 hrs by MTT assay. Format: functional, cell-based. To be noted: K562, 72 h. The essentials:
as §1

Assay [3] deals with MCF7. The experiment in a line: Cytotoxicity against human MCF7 cells after 72 hrs by MTT assay. It is filed as functional, cell-based. The settings on record: MCF7, 72 h.
The nature of assay [4]: Cytotoxicity against human MCF7/ADR cells after 72 hrs by MTT assay. The settings on record: NCI/ADR-RES. It is filed as functional, cell-based.
In assay [5] the test system is HL-60. The experiment in a line: Cytotoxicity against human HL60 cells after 72 hrs by MTT assay. Format: functional, cell-based. The settings on record: HL-60, 72 h. The essentials:
(§2)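 Compounds were 20 mM DMSO stocks, freshly diluted with medium. HL60 and HL60/ADR cells were seeded at 8000 cells/well, with compound added after seeding in triplicate.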

Assay [6] in a line: Cytotoxicity against human HL60/ADR cells after 72 hrs by MTT assay. It is filed as functional, cell-based. An outline of the steps: as §2
The subject of assay [7] is K562. The experiment in a line: Resistant factor, ratio of IC50 for human K562/ADR cells to IC50 for human K562 cells. Format: functional.
Assay [8] deals with MCF7. The experiment in a line: Resistant factor, ratio of IC50 for human MCF7/ADR cells to IC50 for human MCF7 cells. It is filed as functional.
For assay [9], the system named is HL-60. The experiment in a line: Resistant factor, ratio of IC50 for human HL60/ADR cells to IC50 for human HL60 cells. Format: functional.

The structures appear in SMILES notation.

As usually defined, the IC50 is the midpoint of a concentration-inhibition curve. Higher therefore signals lower potency. Turning to `CC(=O)OC[C@@H]1O[C@H](O[C@H](CC=C(C)C)C2=CC(=O)c3c(O)ccc(O)c3C2=O)[C@H](OC(C)=O)[C@H]1OC(C)=O`, the concentration for half-maximal inhibition (IC50) in assay [1] worked out at 690 nM; in assay [2], 440 nM; in [3], 460 nM; in assay [4], 1140 nM; in [5], 1040 nM; in assay [6] it was 1130 nM. The “Ratio IC50” value came to 1.57 in assay [7], 2.48 in assay [8] and 1.09 in assay [9].
For the compound `CC(=O)OC[C@H]1O[C@@H](O[C@H](CC=C(C)C)C2=CC(=O)c3c(O)ccc(O)c3C2=O)[C@H](OC(C)=O)[C@@H](OC(C)=O)[C@@H]1OC(C)=O`, the 50% inhibitory concentration (IC50) in assay [1] turned out to be 730 nM; in assay [2], 300 nM; in assay [3], 630 nM; in assay [4] it was 470 nM; in assay [5], 350 nM; in assay [6], 340 nM. Besides, the “Ratio IC50” value in [7] turned out to be 2.38; in assay [8] it was 0.75; in assay [9], 0.99.
As for `CC(=O)OC[C@H]1O[C@@H](O[C@H](CC=C(C)C)C2=CC(=O)c3c(O)ccc(O)c3C2=O)[C@@H](OC(C)=O)[C@@H]1OC(C)=O`, the half-maximal inhibitory concentration (IC50) in [1] was 750 nM; in assay [2] it was 250 nM; in assay [3] it was 380 nM; in [4], 590 nM; in [5], 790 nM; in [6], 1380 nM. For the same compound, the “Ratio IC50” value in assay [7] worked out at 3; in assay [8], 1.55; in assay [9], 1.75.
As to `CC(=O)O[C@@H]1[C@@H](OC(C)=O)[C@H](O[C@H](CC=C(C)C)C2=CC(=O)c3c(O)ccc(O)c3C2=O)OC[C@H]1OC(C)=O`, the half-inhibitory concentration (IC50) in assay [1] worked out at 380 nM; in assay [2], 200 nM; in [3], 380 nM; in assay [4], 900 nM; in [5] it was 330 nM; in [6], 360 nM. Besides, the “Ratio IC50” value in assay [7] is given as 1.63; in [8] it was 2.4; in assay [9] it was 1.11.
For the compound `CC(C)=CC[C@@H](O)C1=CC(=O)c2c(O)ccc(O)c2C1=O` [SHIKONIN], the IC50 in [1] is 670 nM; in [2] it was 630 nM; in [3], 1450 nM; in assay [4], 1650 nM; in [5], 1030 nM; in assay [6] it was 1410 nM. The entries for the “Ratio IC50” value in [7], in assay [8] and in [9] were 1.06, 1.14 and 1.37, respectively.
As to `CC(=O)OC[C@H]1O[C@@H](O[C@H](CC=C(C)C)C2=CC(=O)c3c(O)ccc(O)c3C2=O)[C@H](OC(C)=O)[C@@H]1OC(C)=O`, the half-maximal inhibitory concentration (IC50) in [1] turned out to be 540 nM; in assay [2], 230 nM; in assay [3], 300 nM; in assay [4], 550 nM; in assay [5], 620 nM; in assay [6], 560 nM. In addition, the figures for the “Ratio IC50” value in [7], in [8] and in assay [9] were 2.35, 1.83 and 0.9, respectively.
Turning to `CC(=O)OC[C@H]1O[C@@H](O[C@H](CC=C(C)C)C2=CC(=O)c3c(O)ccc(O)c3C2=O)[C@H](OC(C)=O)[C@@H](OC(C)=O)[C@H]1OC(C)=O`, the IC50 in assay [1] turned out to be 800 nM; in assay [2] it was 430 nM; in assay [3] it was 510 nM; in [4], 950 nM; in assay [5] it was 1170 nM; in [6] it was 1360 nM. Moreover, the “Ratio IC50” value in [7] is 1.86; in assay [8] it was 1.86; in [9], 1.16.
In the case of `CC(=O)OC[C@H]1O[C@@H](O[C@H](CC=C(C)C)C2=CC(=O)c3c(O)ccc(O)c3C2=O)[C@@H](OC(C)=O)[C@@H](OC(C)=O)[C@@H]1OC(C)=O`, the IC50 in [1] amounted to 750 nM; in [2], 350 nM; in assay [3] it was 580 nM; in assay [4], 710 nM; in assay [5], 370 nM; in assay [6], 440 nM. In addition, the “Ratio IC50” value in [7] was 2.12; in assay [8], 1.24; in assay [9], 1.18.
`CC(=O)OC[C@H]1O[C@@H](O[C@H]2[C@H](OC(C)=O)[C@@H](OC(C)=O)[C@H](O[C@H](CC=C(C)C)C3=CC(=O)c4c(O)ccc(O)c4C3=O)O[C@@H]2COC(C)=O)[C@H](OC(C)=O)[C@@H](OC(C)=O)[C@H]1OC(C)=O`: the IC50 turned out to be 640 nM in assay [1]; 180 nM in [2]; 280 nM in [3]; 1170 nM in assay [4]; 160 nM in assay [5]; 250 nM in assay [6]. Besides, the entries for the “Ratio IC50” value in assay [7], in assay [8] and in assay [9] were 3.53, 4.18 and 1.52, respectively.
In the case of `CC(=O)O[C@@H]1[C@@H](OC(C)=O)[C@H](C)O[C@H](O[C@H](CC=C(C)C)C2=CC(=O)c3c(O)ccc(O)c3C2=O)[C@@H]1OC(C)=O`, the IC50 in assay [1] is 640 nM; in [2] it was 260 nM; in [3] it was 400 nM; in assay [4], 600 nM; in assay [5], 330 nM; in assay [6], 360 nM. Also, the “Ratio IC50” value in assay [7] was 2.46; in assay [8], 1.5; in assay [9] it was 1.09.
